From PubChem BioAssay
In the library only some 4.7% were active in any assay of this set; here they are far more common.
MC4R antagonist = MC4R antagonists of cAMP signaling, primary screen, cell-based, TR-FRET, antagonist arm of biased-ligand search; Melanocortin receptor 4 (Homo sapiens), P32245; MC4R-expressing cells, MTII-stimulated cAMP, LANCE TR-FRET; inhibition, % at 6.5 µM; hit rate 0.48% among 360,000; AID 540295, 2011;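 active = inhibition above its plate's cutoff, the mean of tested wells on that plate plus 3 SD, cut at about 29% in these data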;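 note: 0% = Melanotan II alone and 100% = Melanotan II plus saturating MCL0020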
Target sequence (P32245 whole entry, looked up): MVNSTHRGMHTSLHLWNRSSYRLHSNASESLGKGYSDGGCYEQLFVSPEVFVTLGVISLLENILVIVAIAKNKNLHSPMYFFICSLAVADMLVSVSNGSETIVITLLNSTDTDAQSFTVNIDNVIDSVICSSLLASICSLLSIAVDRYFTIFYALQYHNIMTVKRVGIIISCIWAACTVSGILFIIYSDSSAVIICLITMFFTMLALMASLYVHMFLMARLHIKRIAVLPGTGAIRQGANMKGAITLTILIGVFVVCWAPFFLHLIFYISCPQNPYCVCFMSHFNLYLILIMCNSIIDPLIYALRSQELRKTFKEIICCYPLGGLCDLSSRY
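System: U2OS cells stably expressing human melanocortin 4 receptor (MC4R). Reagent: Melanotan II challenge after compound preincubation. Doses: 6.5 µM. Times: 30-min compound, 1-h challenge, 1-h detection, room temperature. Measured by: TR-FRET with Eu-cAMP and labeled anti-cAMP, 671 nm. Replicates: singlicate.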
HTR2A ag = mouse Htr2a agonists via beta-arrestin recruitment, primary screen, cell-based, luminescence | 5-hydroxytryptamine receptor 2A (Mus musculus), P35363 | CHO-K1 mHTR2A beta-arrestin complementation; percent of 30 µM serotonin response | activation, % at 7.6 µM | hit rate 0.66% among 360,000 | AID 624169, 2012;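 active = activation above a run cutoff, the mean activation of all tested compounds plus 3 SD, cut at about 14% in these data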;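 note: 0% = plate median of compound wells and 100% = 30 µM serotonin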
AHR activator = AHR activators, primary screen, cell-based, luminescence, luciferase reporter, human; AHR-responsive luciferase reporter cells; activation, % at 5 µM; hit rate 2.5% among 320,000; AID 2796, 2010; in the data active = activation above about 47%;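 note: 0% = vehicle wells and 100% = reference agonist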
FXN GAA850 act = FXN promoter activators, primary screen, cell-based, luciferase luminescence, HEK293 lucGAA850 | HEK293 lucGAA850 FXN promoter luciferase reporter, 24 h; percent of 10 µM SAHA response | activation, % at 6 µM | hit rate 0.56% among 360,000;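 active = activation above the average of all compounds screened plus 3 SD, cutoff fixed separately per campaign, cut at about 7.5% in these data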;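 note: 0% = DMSO wells and 100% = 10 µM SAHA wells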
MC4R ag barr = MC4R agonists recruiting beta-arrestin, primary screen, cell-based, luminescence, agonist arm of biased-ligand search; U2OS MC4R beta-arrestin complementation; percent of melanotan II response, DMSO zero; activation, % at 8.9 µM; hit rate 0.98% among 360,000; Melanocortin receptor 4 (Homo sapiens), P32245;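 active = activation above a per-plate cutoff, the mean activation of sample wells on that plate plus 3 SD, cut at about 8% in these data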
MC4R barr ag = MC4R beta-arrestin agonists, retest, confirmation, cell-based, luminescence, U2OS; shares compounds with MC4R ag barr; U2OS MC4R beta-arrestin recruitment; scaled DMSO 0%, Melanotan II 100%; activation, % at 8.9 µM; AID 602192, 2012; hit rate 31% among 2,400;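 active = mean activation across replicates above the hit cutoff set in the earlier primary screen, cut at about 8% in these data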
MOR DOR agonist = agonists of MOR-DOR heterodimerization, counter-screen for MC4R biased agonist project, cell-based, luminescence; shares compounds with MC4R ag barr; activation, % at 9.2 µM; U2OS PathHunter beta-arrestin, beta-gal luminescence; percent of deltorphin B response, DMSO zero; hit rate 5.8% among 2,400;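 active = mean activation across replicates exceeds the hit threshold derived in the earlier primary screen, cut at about 18% in these data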;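 note: 100% = deltorphin B at 0.9 µM final and 0% = DMSO alone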
The depositor's hits bear a star; . = no result shown.

SMILES | MC4R antagonist | HTR2A ag | AHR activator | FXN GAA850 act | MC4R ag barr | MC4R barr ag | MOR DOR agonist
C#CCn1c(=NC(=O)c2cc(-c3cccs3)nc3ccccc23)sc2cc(S(N)(=O)=O)ccc21 | 5 | 5 | 36 | 2 | 20* | 10* | 5
Cc1ccc(Oc2cc([N+](=O)[O-])cc3c2C(=O)Nc2ccccc2O3)cc1 | 7 | 0 | 11 | 4 | 14* | 2 | 8
O=C(Nc1ccc(Cl)cc1)/C(=C/c1cccc(O)c1)c1nc2ccccc2s1 | 6 | 8 | 4 | -9 | 1 | . | .
O=C(COC(=O)/C=C/c1ccccc1Cl)NCCNC(=O)COC(=O)/C=C/c1ccccc1Cl | 4 | 6 | 3 | -2 | 12* | 1 | 4
Oc1ccc(Cl)c(CN2CCN(c3ncc(Cc4ccccc4)cn3)CC2)c1 | . | 3 | . | . | . | . | .
COc1ccc(-c2nsc(SCC(=O)Nc3cc(C)on3)n2)cc1 | 6 | 0 | -2 | -3 | 17* | -1 | 7
O=C(NCC(c1ccco1)N1CCCC1)c1ccc(Cl)c(S(=O)(=O)N2CCc3ccccc32)c1 (stereo not drawn) | 6 | -13 | -6 | -4 | 0 | . | .
COc1cc(-c2nc(-c3ccc(NC(=O)c4ccc5c(c4)OCO5)cc3)no2)cc(OC)c1OC | 10 | 0 | 0 | 0 | 23* | 28* | 24*
Cc1ccc2sc(N(CCCN(C)C)C(=O)c3nc4ccccc4s3)nc2c1C | 3 | -9 | -1 | 1 | 40* | 26* | 31*
O=C(NCc1ccc2c(c1)OCO2)c1cc(-c2ccccc2Cl)on1 | 17 | 2 | -6 | -1 | 1 | . | .
CCN(C(=O)Cn1cnc2c1c(=O)n(C)c(=O)n2C)C1CCS(=O)(=O)C1 (stereo not drawn) | -5 | -3 | 2 | 1 | -2 | . | .
O=C(NCc1ccccc1CN1CCCC1)c1ccc(Cl)c(S(=O)(=O)N2CCCC2)c1 | 2 | -17 | . | 2 | -1 | . | .
COc1ccc(Oc2nc(-c3ccncc3)nc3ccccc23)cc1 | 0 | 0 | 17 | 2 | 0 | . | .
CN(C)c1ccc(P(=O)(Nc2ccccc2)N2CCOCC2)c(NC(=O)c2cccs2)c1 (stereo not drawn) | 8 | -3 | 12 | -2 | -2 | . | .
CCC(=O)NC(Nc1sc2c(c1C(=O)OC)CCCC2)(C(F)(F)F)C(F)(F)F | 9 | -2 | 4 | 0 | 15* | -1 | 5
Cc1occc1-c1nnc(SCC(=O)Nc2nc(-c3ccccc3)cs2)o1 | -3 | -2 | 28 | 2 | 24* | 2 | 5
O=C1OC(c2ccccc2)(c2cc(Br)ccc2O)c2ccccc21 (stereo not drawn) | 7 | 7 | . | -3 | 21* | 20* | 9
Cc1ccc(C(=O)N2CCN(Cc3nc4sc5c(c4c(=O)[nH]3)CCCC5)CC2)cc1 | 1 | -5 | 4 | -2 | -1 | . | .
CCN(C(=O)COC(=O)c1cncc(Br)c1)C1CCS(=O)(=O)C1 (stereo not drawn) | 8 | 2 | 0 | -2 | -2 | . | .
Cc1ccc2nc(C(=O)N3CCCC(Nc4ccc(F)cc4)C3)cn2c1 (stereo not drawn) | -1 | -1 | 3 | 0 | 0 | . | .
COc1ccc(OC)c(NC(=O)Nc2nc(C(N)CCc3ccccc3)cs2)c1 (stereo not drawn) | 5 | -10 | . | -2 | 11* | 36* | 20*
CCCNC(=O)c1cc(S(=O)(=O)N2CCc3ccccc32)cn1C | 4 | -1 | 2 | -1 | 3 | . | .
O=C(Cc1c(F)cccc1Cl)OCC(=O)c1ccc[nH]1 | -2 | 0 | -2 | 2 | -2 | . | .
O=[N+]([O-])c1cccc(-c2nc(-c3ccccc3)c(-c3cccs3)[nH]2)c1 | 7 | -4 | 24 | -3 | 0 | . | .
CCCCCc1ccc(OCCCC[n+]2cccc(C)c2)c(CCCCC)c1 | 11 | -5 | 2 | -8 | 16* | 13* | 6
SMILES | MC4R antagonist | HTR2A ag | AHR activator | FXN GAA850 act | MC4R ag barr | MC4R barr ag | MOR DOR agonist
CCOC(=O)Cn1cc(Cl)cc(C(=O)Nc2ccccc2)c1=O | 5 | -1 | 0 | 0 | 0 | . | .
O=C(NCc1ccco1)Nc1nnc([C@H]2C[C@H](O)[C@@H](CO)O2)s1 | 8 | 4 | . | 0 | -1 | . | .
CC(/C=C1\SC(=S)N(CCC(=O)Nc2ccc(O)cc2)C1=O)=C\c1ccccc1 | 3 | -3 | -1 | -3 | 22* | 13* | 6
CCCCOc1ccc(C(C)NC(=O)CCS(=O)(=O)Cc2ccccc2Cl)cc1 (stereo not drawn) | 6 | 2 | 5 | -2 | 11* | 3 | 4
COc1ccc(-c2nnn(CC(=O)N(Cc3ccc(F)cc3)C(C(=O)NC3CCCC3)c3ccc(F)cc3)n2)cc1 (stereo not drawn) | 0 | 2 | -1 | -5 | 9.7* | 0 | 3
COc1ccc(/C=C/C(=O)NCc2c(C)nn(C)c2C)cc1COc1ccc(Br)cc1 | -4 | -8 | -10 | 1 | 12* | 1 | 3
COc1ccc(OC)c(/C=N/NC(=O)c2cc3c(OC)cccc3[nH]2)c1 | 12 | -2 | 23 | -3 | 3 | . | .
c1ccc(C2=Nn3c(nnc3-c3ccncc3)SC2)cc1 | 7 | -3 | 22 | -4 | -1 | . | .
Nc1ccc(O)cc1C(=O)OCC(=O)c1ccc(C2CCCCC2)cc1 | 7 | 9 | -1 | -1 | 21* | 12* | 14
O=C(CN1CCOCC1)NNc1c2ccccc2nc2ccccc12 | -19 | -2 | 6 | 2 | -2 | . | .
CC1CCC(C(C)C)C(OC(=O)Cn2c(-c3ccc(F)cc3)[n+](C)c3ccccc32)C1 (stereo not drawn) | 0 | -6 | 0 | -6 | 17* | 16* | 5
Cc1cc(C)n2c(NCc3ccccc3)c(-c3cc4ccccc4o3)nc2n1 | . | 1 | . | . | . | . | .
Cc1nc(C)c(NC(=O)N2CCc3ccccc32)cc1NC(=O)N1CCc2ccccc21 | 19 | -2 | 50* | 1 | 25* | -3 | 0
c1ccc2c(c1)nc(CN1CCOCC1)n1c3ccccc3nc21 | 7 | -1 | 4 | 2 | 0 | . | .
